Reference: the RNAGym collection of RNA variant scans (doi:10.1126/science.aae0568)
Variants at the floor of the assay were thinned out.

B1: tRNA (parent)
chain: GUUCCGUUGGCGUAAUGGUAACGCGUCUCCCUCCUAAGGAGAAGACUGCGGGUUCGAGUCCCGUACGGAACG

Variants of: B1
Test: yeast fitness relative to wild type (ratio to wild type); higher = fitter; tRNA-Arg(CCU), competitive growth, 37 C, YPD
Procedure, shortened: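 Variants of the tRNA-Arg(CCU) gene, chemically synthesised with a 3% per-site mutation rate at 69 sites, were placed at the native genomic locus in Saccharomyces cerevisiae. The pooled strains were competed in YPD at 37°C for 24 hours in six parallel replicates. Gene amplicons from the start population and from each end population were read by 100-nucleotide paired-end sequencing. Darwinian fitness relative to wild type came from changes in genotype frequencies; genotypes needed ≥ 100 starting reads, and estimates < 0.5 were set to 0.5.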

Variant | yeast fitness
U13A A20G G41A G51C | 0.532
U13A C27U A57G C66U | ≤ 0.5
U13A C55U A70C | 0.571
G12C C33G A36G G44C | ≤ 0.5
U13A A14U C22G A45U | 0.507
G12C U19A C27G C49G C61U | ≤ 0.5
G12C U26A C33A C34G A69C | ≤ 0.5
U13A A15G C29A C61G | ≤ 0.5
G12C U28A A37G G38A A45U A70G | ≤ 0.5
U13A C29U A40C A69U | ≤ 0.5
U13A C30U C55G G58C G63C C66U | ≤ 0.5
G12U A15G | 0.814
U13A C24A C61A A69U | 0.505
G12C G39A G68C | ≤ 0.5
G12C U64C | 0.916
U13A C24U U59C | 0.55
G12C U16A G23C C29A C60A | ≤ 0.5
U13A A20U C27U A42G | ≤ 0.5
U13A A45C | 0.902
G12C C33G C34U A36C A43G G52C C60U | 0.608
G12C U13C C27U C62G | ≤ 0.5
U13A A20G A21G A65C | ≤ 0.5
G12C U13C A20C C29G | ≤ 0.5
U13A A15C A45G C55U C61G | ≤ 0.5

Variant | yeast fitness
U13A A21C U54G C66U | ≤ 0.5
U13A A14G | 0.843
U13A A14U C22G A37G | 0.631
U13A C33G A36G C49A | ≤ 0.5
G12C C31A | 0.774
G12C C31G | 0.818
G12C C31U | 0.876
U13A A20U C24U A37G U59G | ≤ 0.5
G12C G17A C49U U59C | ≤ 0.5
G12U G44C | 0.766
U13A A15C C33G C49U U64A | ≤ 0.5
U13A A14C C22A G48C G67U | ≤ 0.5
G12C C30U G56A | 0.54
U13A A14C C22A G48C | 0.546
G12C C61A A65U | ≤ 0.5
U13A C27G A40G G41C | 0.741
U13A A14G C30G | ≤ 0.5
G12C C30U U59A | ≤ 0.5
U13A C30G C61U G68A | ≤ 0.5
G12C U13A A36U | 0.626
U13A A65C | 0.79
U13A A65G | 1.04
U13A C46A U64C | 0.609
G12C G18C G41A A43G G48A | ≤ 0.5

Variant | yeast fitness
G12C G50A U54A | ≤ 0.5
U13A A20C C46U A70U | 0.589
G12C C31G C33G U35C | 0.515
G12C U16A G23C C29A A45C G68A | 0.748
G12C G51C U59G | ≤ 0.5
G12C G41A A65C | ≤ 0.5
U13A A15G C27U | 0.601
U13A A15G C27G | ≤ 0.5
U13A C33A U54C | ≤ 0.5
G12C U26C | 0.859
U13A A21U C22G C31A G50A | ≤ 0.5
G12C U28C C49U U59A | ≤ 0.5
U13A C31G C34A | 0.624
U13A C22G G25C C27U C30G C55A A69U | 0.572
G12U | 1.04
G12C G48C | 0.787
G12C G48A | 1.01
U13A A42C A70U | 0.671
G12C C62U | 0.776
G12C C30U | 0.694
G12C G17A U28A C49A | ≤ 0.5
G12C U47A G68C | 0.533
U13A A69G | 1.07
U13A C61A | 0.706

Variant | yeast fitness
U13A A15G C31G G58C | ≤ 0.5
U13A A40C A70U | ≤ 0.5
U13A A20C C33A G39A | ≤ 0.5
U13A C24G G25A G39C A40C G51C | 0.745
G12U C24A G44A A65U | ≤ 0.5
G12C U16A C27G A36G C46U C61U C62A G68A | ≤ 0.5
U13A C46A G48C | 1.08
G12C C61G C62U | 0.605
U13A A45G G50C C60A A69C | 0.821
G12C G17A C46G C49U | ≤ 0.5
U13A A21C G52A | ≤ 0.5
G12C G52A | 0.745
G12C G52C | 0.563
U13A A40G A42G | ≤ 0.5
G12C G18C C27A G38C C49G | ≤ 0.5
U13A A21U C22G C31A | 0.701
G12C G25A G41C | 0.591
U13A C22G C31G | 0.547
U13A C27U G56A | 0.97
G12C G63A | 0.81
G12C U16A C24G G58C | 0.567
U13A C22A C27U A42U | ≤ 0.5
G12C U28A G51A A57U C62U | 0.594
G12C U16A U26A G67U | ≤ 0.5

Variant | yeast fitness
U13A C60U | 0.699
G12C C31G G51A C55G G68C | 0.627
G12C U16A C60G C61U G63A G68A | ≤ 0.5
U13A A21G A57U | 0.597
G12C G48C G58A | 0.804
G12C G17A A20U C34A G41C | ≤ 0.5
G12U A36G G63A A69U | 0.604
U13A A20C C22G | ≤ 0.5
G12C U13A G50A | ≤ 0.5
G12C C62G A65C | ≤ 0.5
U13A A43G U53G | ≤ 0.5
U13A C22U C46U | 1.06
U13A C27G A40G G41C A69U | 1.07
G12C U53A C61U C62A | ≤ 0.5
U13A A37C G56A | ≤ 0.5
G12C U13A G18C U32A G52A | ≤ 0.5
G12U A36G A65C | 0.561
G12C C61A C62A | ≤ 0.5
U13A A37G G41C | ≤ 0.5
G12C G23C | 0.588
G12C C66U | 0.743
G12C C66G | 0.657
G12C C31U U59A | 0.6
U13A A45G G67U | 0.629

Variant | yeast fitness
U13A C30U C33A U35C | 0.558
U13A A40U G52U C55G | ≤ 0.5
U13A C29A C31G | 0.524
G12C U53C C60G G63U | 0.691
G12C U32G | 0.689
U13A C49G | 1.01
G12C G56C G58C | ≤ 0.5
U13A A57C C66G | ≤ 0.5
G12C C34A A70U | ≤ 0.5
G12C G48C G52C | ≤ 0.5
G12C U16C | 0.771
G12C G18C C66U | 0.528
U13A C60G G67A | ≤ 0.5
U13A C60U A69U | 0.62
G12C U13G A15C A36U | ≤ 0.5
U13A A15G A21C C22G C30G A37U | 0.636
U13A C22G C31G C61A G67A | ≤ 0.5
G12C U28G A37G G41A G48A A65U C66U | ≤ 0.5
G12C U35A G41C | ≤ 0.5
U13A A15G C61U | 0.564
U13A C22U U35A C60U C61A | ≤ 0.5
U13A A21U G58C G68C | 0.857
U13A A37U G67C | 0.645
U13A C30A A69C | 0.656

Variant | yeast fitness
U13A C22G U32C A42C G48C C55G | ≤ 0.5
U13A A15G | 0.932
U13A C33G | 0.741
U13A C61A G68A | ≤ 0.5
G12C C62U A70U | 0.606
G12C C66G A69U | ≤ 0.5
G12C G39A A42C | ≤ 0.5
U13A A21C U54G | 0.557
U13A A21G C60G C66G | 0.756
G12C G18A | 0.823
G12C C61U C66G | ≤ 0.5
U13A A21C C24A G25C C49U | ≤ 0.5
U13A C31A A42G G67A A69U | ≤ 0.5
U13A A20C C46U | 0.844
U13A A40G A43C G50A G67C | ≤ 0.5
U13A C27G A42U A57C | ≤ 0.5
U13A A37C G41A U47A U59C | ≤ 0.5
U13A C27G A45C | 0.743
U13A C34G C61U | ≤ 0.5
G12C G25C G39C | ≤ 0.5
U13A C30U U47A U59A C60U C62G C66U | 0.55
U13A C29G A42C C62G | ≤ 0.5
U13A A37C A43U G50C A57G | ≤ 0.5
